Data as given in the EternaBench riboswitch data.

Test system: MS2 coat protein
Test: apparent Kd, MS2 coat protein; higher = weaker binding; RNA-MaP array; FMN 200 µM where present
How it was run: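 The apparent Kd comes from binding curves fitted cluster by cluster, filtered, and summarised as a median. Those curves followed SNAP-549-labelled MS2 coat protein from 0.7 or 1.5 nM, doubling to 3 µM, on Illumina sequencing-chip clusters where stalled E. coli RNA polymerase had transcribed the designs, without and then with constant ligand. The buffer was 100 mM Tris-HCl pH 7.5, 80 mM KCl, 4 mM MgCl2, BSA, DTT, yeast tRNA and Tween-20, and green signal was normalised to red-channel RNA signal and control-cluster median Fmax.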

[1] = designed as: ON switch for flavin mononucleotide, no ligand
[2] = ligand present: flavin mononucleotide, designed as: ON switch for flavin mononucleotide
[3] = designed as: OFF switch for flavin mononucleotide, no ligand
[4] = ligand present: flavin mononucleotide, designed as: OFF switch for flavin mononucleotide

| Sequence | apparent Kd [1] | apparent Kd [2] | apparent Kd [3] | apparent Kd [4] |
| --- | --- | --- | --- | --- |
| AACGGGUGGGUAGGAUAUGGCUAUGUCUCAUUGCUAGAAGGACCAGCUGCUACAUGAGGAUCACCCAUGUCGUAGUGCACCCAG | 421 nM | 33.5 nM | – | – |
| AACGGUGGGUAGGAUAUCCGGUUCUAGUUGCCAGGAGAAGGGCCCACAUGAGGAUCACCCAUGUGGGUGGGCUC | – | – | 47.7 nM | 26.1 nM |
| AACUGACGACGUCAGUUGCGUAGGCAGGAUAUACAUGAGGAUCACCCAUGUGCAUGAUGCUACGAGUAGAAGGGCCGAGGCGAU | – | – | 6.15 nM | 11.2 nM |
| AACUGCUGCGUUGUGAUUUCUCCACAUGAGGAUCACCCAUGUCAGGAUAUCUUACCUAGCGGACAAGAGAAGGGACAUGACGGU | – | – | 348 nM | 129 nM |
| AACUGGUGUGAGAAGGGACGUAUCUCCAUGAGGGCAGGGCUAUUAGAGAAGUCAGGAUAUCACAUGAGGAUCACCCAUGUGACG | – | – | 8.33 nM | 9.02 nM |
| AAGAAACAUGAGGAUCACCCAUGUAAAUAAAUCUCAGGAUAUCGUACAUGGAAGAUCUAACGAGAAGGGAGAAGAA | 137 nM | 140 nM | – | – |
| AAGAAACAUGAGGAUCACCCAUGUAAGAUAAACACAGGAUAUGCGAAUAAAAUAAAUAAAGCAGAAGGGUGAAGAA | – | 16.7 nM | – | – |
| AAGAAACAUGAGGAUCACCCAUGUAGAAAUAUGGGAGGAUAUACGAGGACGAAAGUCAAAGUAGAAGGCCUAAGAA | 56.9 nM | 27.4 nM | – | – |
| AAGAAACAUGAGGAUCACCCAUGUCGAGAGAGACGAGGAUAUCUGAAUCGAUUAGAUUACGGAGAAGGCGUGAAAA | 29.4 nM | 23.4 nM | – | – |
| AAGAAACAUGAGGAUCACCCAUGUGAGAAUAUGGGAGGAUAUACAAGGACGUAAGUCAAGGUAGAAGGCCUAAGAA | 171 nM | 29.7 nM | – | – |
| AAGAAACAUGAGGAUCACCCAUGUGAGGAUAUGAGCAAGAAAAGAAAAGAAAGAAGAAUCAGAAGGCACAAAGG | – | – | 39.6 nM | 75.7 nM |
| AAGAAACAUGAGGAUCACCCAUGUGUAAAUAUGGGAGGAUAUACAAGGACGUAAGUCAAGGUAGAAGGCCUAAGAA | 172 nM | 32.7 nM | – | – |
| AAGAAGUCAGGAUAUCGUUAAUUUAGUUGUUUGUAUUAGUUCGAGAAGGGACAUGAGGAUCACCCAUGUAAGAA | – | – | 35.2 nM | 42.7 nM |
| AAGAAGUGAGGAUAUACAUGAACGAAAAAAAAAAAGAGCAUGUAGAAGGCACAUGAGGAUCACCCAUGUCAAAA | – | – | 28.5 nM | 27.3 nM |
| AAGAAGUGAGGAUAUACGCGAACAAAAAAAAAAAAGAAAGCGUAGAAGGCACAUGAGGAUCACCCAUGUCCAAA | – | – | 27.2 nM | 36.3 nM |
| AAGAAGUGAGGAUAUGCAGUGGCCUGUAGACGCAAGCACUUGUAGAAGGCACAUGAGGAUCACCCAUGUUUAAA | – | – | 35 nM | 32.8 nM |
| AAGACAAAUGUAGGAUAUGCGUGGCGAAGCUAUGCAGAAGGACAUGAGGAUCACCCAUGUCUUAGCGUCUGCGUACAGAUGCUA | – | – | 16.7 nM | 20.9 nM |
| AAGAGGCGAGGAUAUACAUGAGGAUCACCCAUGUAAUCCGGAUAAGGAAGCAUGUCGUGUAGAAGGUGCCAUGA | – | – | 20.7 nM | 19.2 nM |
| AAGAGUAGAGGAUAUACGAAAAAAGAGUCGAAAGACUCGGGACAUGAGGAUCACCCAUGUAGAAGGCUACUCAA | – | – | 25.4 nM | 120 nM |

| Sequence | apparent Kd [1] | apparent Kd [2] | apparent Kd [3] | apparent Kd [4] |
| --- | --- | --- | --- | --- |
| AAGAUGCGGGUAGGAUAUGGAGAGAAAGAAAGACCAGAAGGAUUGGUCACACAACAUGAGGAUCACCCAUGUGUGUGUUGCGAA | – | – | 14.1 nM | 11.9 nM |
| AAGAUGUAAGGAUAUGCUGCUCGUCACUUGCGUGAUGAGUAGCAGAAGGUACAUGAGGAUCACCCAUGUAAAGA | – | – | 30.4 nM | 43.3 nM |
| AAGAUGUUAGGAUAUGCUGCUCGUCACAAAAGUGAUGAGUAGCAGAAGGAACAUGAGGAUCACCCAUGUAAAGA | – | – | 31 nM | 55.3 nM |
| AAGCGAAAGCUAAAAUAUCUAUCAGAGGAUAUUUAUGAUACAUGAGGAUCACCCAUGUGACACUGGGAGAAGGCUGAUAGAUAA | 19.2 nM | 7.5 nM | – | – |
| AAGCGACGAGGAUAUCGGUGGCUGAACAUGAGGAUCACCCAUGUGAACCGAUGGCAGUGUCGAGAAGGUGUUGAGU | – | – | 13.9 nM | 16.1 nM |
| AAGGACAGAGGAUAUACAUAGAUACAGAUUCAUGUAGAACUACAUGAGGAUCACCCAUGUAGAAGGCUGUCCUA | – | – | 30.7 nM | 285 nM |
| AAGGAUAGAGGAUAUACAUAGAUACAGAUUCAUGUAAUCCUACAUGAGGAUCACCCAUGUAGAAGGCUAUCCUA | – | – | 15.8 nM | 58.3 nM |
| AAGGAUAGAGGAUAUACGUAGAUACAGAUUCAUGUAGAACUACAUGAGGAUCACCCAUGUAGAAGGCUAUCCUA | – | – | 28.8 nM | 299 nM |
| AAGGGACAUGAGGAUCACCCAUGUGAGGAUAUAUAAAUGUACCCGAUGGGAGUACACAAUAGAAGGCGCGGCUA | – | – | 40.7 nM | 32.8 nM |
| AAGGUGUUAGGAUAUCGGAGUUUGAGGCAGACGGGAAUUUUCGAGAAGGAACAUGAGGAUCACCCAUGUAGUAU | – | – | 24.1 nM | 24.8 nM |
| AAGUAGAUCCGAGGAUAUACAAUCUGGAAACGGUACAUGAGGAUCACCCAUGUAGAAGGCGGAUCUACAGGUACUAAAGUACCA | – | – | 7.4 nM | 16.4 nM |
| AAGUAUAAGGGCAUUAAACAUGAGGAUCACCCAUGUACAAUAGAGGAUAUGCAUUUUGGUUUAGAGUAGAAGGUUAGAGAAAAU | – | – | 28.2 nM | 33.5 nM |
| AAGUAUAGAGGAUAUAGUGAGUACUACAUGAGGAUCACCCAUGUUCUUCAAAGCGUAUUUCUAGAAGGCUAAUGAA | – | – | 50 nM | 114 nM |
| AAGUCAGCAGGAUAUGCGAUGUUGGGCUAGAUAGCGUGACCACAUGAGGAUCACCCAUGUAGAAGGGCUGGCUA | – | – | 37.4 nM | 43.7 nM |
| AAUAAACAUGAGGAUCACCCAUGUCAGGAUAUCCUAAAUAAAAAAAUAUAAAGAAGAAGGAGAAGGGACUAAAA | – | – | 111 nM | 120 nM |
| AAUAACAGAGGAUAUACUAUUUUAUGUGUUUAUUGUUUUGAACAUGAGGAUCACCCAUGUAGAAGGCUGAAUAA | – | – | 24.6 nM | 26.1 nM |
| AAUAACAGAGGAUAUACUAUUUUAUGUGUUUGUUGUUUUGAACAUGAGGAUCACCCAUGUAGAAGGCUGAGUAA | – | – | 27.9 nM | 30.3 nM |
| AAUAACAGAGGAUAUACUAUUUUAUGUGUUUGUUGUUUUGAACAUGAGGAUCACCCAUGUAGAAGGCUGAUUAA | – | – | 40.5 nM | 47 nM |
| AAUAACAGAGGAUAUACUGUUUUAUGUGUUUGUUAUUUUAAACAUGAGGAUCACCCAUGUAGAAGGCUGAAUGA | – | – | 21.5 nM | 24.5 nM |

| Sequence | apparent Kd [1] | apparent Kd [2] | apparent Kd [3] | apparent Kd [4] |
| --- | --- | --- | --- | --- |
| AAUAACAGAGGAUAUACUGUUUUAUGUGUUUGUUAUUUUGAACAUGAGGAUCACCCAUGUAGAAGGCUGAUUAA | – | – | 41.2 nM | 38.2 nM |
| AAUAACAGAGGAUAUACUGUUUUAUGUGUUUGUUGUUUUAAACAUGAGGAUCACCCAUGUAGAAGGCUGAAUAA | – | – | 19.3 nM | 20.3 nM |
| AAUAACAGAGGAUAUACUGUUUUAUGUGUUUGUUGUUUUAAACAUGAGGAUCACCCAUGUAGAAGGCUGAAUGA | – | – | 26.5 nM | 25.2 nM |
| AAUAAUUAGUAAGGAUAUACUAGCGAUUAGCUUGUAGAAGGUACAGUCUUAUGUAUAACAUGUUAACAUGAGGAUCACCCAUGU | 68.9 nM | 29.3 nM | – | – |
| AAUACAUGAGGAUCACCCAUGUUAUGUUCAAACAAUAUGAGUGAGGAUAUACUGAGUUAGUUAUGGUAGAAGGCACUGGGUUCA | 56.3 nM | 36.2 nM | – | – |
| AAUAGUAAGUAGAAGGUAGUAAGUAUGUUAAUCUUGUUAACAUGAGGAUCACCCAUGUAGACUACUAAGGAUAUACAUCGAUAG | – | – | 14.3 nM | 13.7 nM |
| AAUAUGAGCUGGUUUAAAUCCGAAACAUGAGGAUCACCCAUGUAGGAUAUCAGCACGAUAAGUGCUGAGAAGGACAUCCAGCUC | – | – | 15.6 nM | 15 nM |
| AAUAUGCAAGGAUAUACAACGUAGCUACGACGGAACGGGCUACAUGAGGAUCACCCAUGUAGAAGGUGCUACGC | – | – | 15.2 nM | 16.7 nM |
| AAUAUGUUGCAGAAGGCCAUGGUGUGGUAGUGCCUCAUGACAUGAGGAUCACCCAUGUCUGUGAUGGAGGAUAUGCAAUAUAUU | – | – | 67.2 nM | 152 nM |
| AAUAUGUUGCAGAAGGCUAUAUUGUUGUAGUACCUCAUGACAUGAGGAUCACCCAUGUUUGUGUUGGAGGAUAUGCAAUAUAUU | – | – | 7.82 nM | 7.07 nM |
| AAUAUGUUGCAGAAGGUUAUUUUUAUAACGUGCCACUUGACAUGAGGAUCACCCAUGUAAUUGAUGAAGGAUAUGCAAUAUAUU | – | – | 6.46 nM | 6.34 nM |
| AAUCCACAUGAGGAUCACCCAUGUCAGGAUAUGAACGGUCUGGCACCGUGGGUUCCUGUUGACCGUCAGAAGGGACAAGGGCCC | – | – | 5.69 nM | 7.72 nM |
| AAUCCACAUGAGGAUCACCCAUGUGAGGAUAUGAUACUAUGUACUUCGGUACAUAGUAUCAGAAGGCACAUAAA | – | – | 24.1 nM | 81 nM |
| AAUCCGUCACAUGAGGAUCACCCAUGUGACCCUACUAUUGGACAGGAUAUCCAAGGGUCGAAGCGGGAGAAGGGUCACAAUGGG | 32.5 nM | 51.9 nM | – | – |
| AAUCUGUAGCAGAAGGUCAUUUUUAUAAAUAAACUGGUGACAUGAGGAUCACCCAUGUAAACGUUGAAGGAUAUGCAUUCUAUU | – | – | 44.9 nM | 52.5 nM |
| AAUCUGUAGCAGAAGGUCAUUUUUAUAAAUAAGCUGGUGACAUGAGGAUCACCCAUGUAAAGGUUGAAGGAUAUGCAUUCUAUU | – | – | 90.5 nM | 343 nM |
| AAUGAAACUUAGAAGGCCUACAUGAGGAUCACCCAUGUGGCUUUAAGUGUAGGAGGAUAUGAGGAUGCGGGCAGGAACCCACGC | – | – | 6.17 nM | 11.6 nM |
| AAUGAGACCGCAGGAUAUCCACAUGAGGAUCACCCAUGUUCUCAGGUCGUAAGCACGACCUGCGAGGAGAAGGGCGACCUCAUA | 395 nM | 33.8 nM | – | – |
